Our source for the Activity, Ratio IC50 and IC50 values is ChEMBL document CHEMBL1156264, “Synthesis and structure-activity relationships of dimeric peptide antagonists of the human immunoglobulin G-human neonatal Fc receptor (IgG-FcRn) interaction” (J Med Chem, 2010).

Each structure is given as a SMILES string. Active and inactive are the calls of the source. No cut-off for these calls is given here. Numbered stars: 1 amine (or outer) side, 2 acyl side, 3 side chain; on linkers, the order of the positions; unused ones are H or OH. Bridge positions count the residues as written; N and C are the ends. Square brackets hold non-standard residues; d marks the D form. Peptide text beside a SMILES is read from it. I, II: the chains in the order shown. Phe(4-guanidino) = N=C(N)Nc1ccc(C[C@H](N)C(=O)O)cc1; X1 = O=C(C(=O)[*:2])[C@H](Cc1ccc(O)cc1)N[*:1]; NHCH2CH2N(Me)CH2CO = CN(CCN[*:1])CC(=O)[*:2]; NMeL = CN[C@@H](CC(C)C)C(=O)O; Pen = CC(C)(S)[C@H](N)C(=O)O; Suc = O=C(CCC(=O)[*:2])[*:1]; Sar = CNCC(=O)O

For assay [1], the system named is Mus musculus. The experiment in a line: Increase in human IgG catabolism in endogenous FcRn/beta2m gene knockout TG32B transgenic mouse harboring human FcRn at 1 mg/kg, iv QD for 4 consecutive days measured after 24 hrs by ELISA. The assay is classed as functional, organism-based. Also noted: dose 1 mg/kg. In outline:
(§1)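 TG32B mice (muFcRn−/−, muβ2m−/−, huFcRn+/+, huβ2m+/+), 4 per group, got 500 mg/kg hIgG (pooled subtypes) iv at 0 h. Peptide or vehicle (20 mM sodium acetate, pH 5) was given iv at 24, 48, 72 and 96 h. Blood was taken before each injection and at 30, 120 and 168 h. Serum hIgG was measured by ELISA: goat anti-hIgG(Fab) capture, goat anti-hIgG(Fc)-HRP detection.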

For assay [2], the target named is T1, IgG receptor FcRn large subunit p51 (Homo sapiens, UniProt P55899). Briefly: Ratio of RF-Pen-TGHFG-Sar-NMeLeu-YPC IC50 to compound IC50 for soluble human FcRn.
The test system of assay [3] is Mus musculus. The experiment in a line: Increase in human IgG catabolism in endogenous FcRn/beta2m gene knockout TG32B transgenic mouse harboring human FcRn at 2.5 mg/kg, iv QD for 4 consecutive days measured after 24 hrs by ELISA. The assay is classed as functional, organism-based. Set-up: dose 2.5 mg/kg. The gist of the method:
as §1

The test system of assay [4] is Mus musculus. The experiment in a line: Increase in human IgG catabolism in endogenous FcRn/beta2m gene knockout TG32B transgenic mouse harboring human FcRn at 5 mg/kg, iv QD for 4 consecutive days measured after 24 hrs by ELISA. Set-up: dose 5 mg/kg. The assay is classed as functional, organism-based. The gist of the method:
as §1

The test system of assay [5] is Mus musculus. Briefly: Increase in human IgG catabolism in iv dosed endogenous FcRn/beta2m gene knockout TG32B transgenic mouse harboring human FcRn administered QD for 4 consecutive days measured after 24 hrs by ELISA. The assay is classed as functional, organism-based. In outline:
as §1

Assay [6] deals with T1, IgG receptor FcRn large subunit p51. Briefly: Ratio of RFCTGHFGGLYPC IC50 to compound IC50 for soluble human FcRn.
Assay [7] shares this target. Briefly: Inhibition of IgG binding to soluble human FcRn after 2 hrs by competition ELISA.
The target is the same in assay [8]. The experiment in a line: Ratio of RF-Pen-TGHF-valerolactam-NMeLeu-YPC IC50 to compound IC50 for soluble human FcRn.
Assay [9] shares this target. Briefly: Ratio of RF-Pen-NMeAla-GHF-X-NMeLeu-YPC IC50 to compound IC50 for soluble human FcRn.
Assay [10] shares this target. The experiment in a line: Ratio of RF-Pen-TG-4GuPhe-G-Sar-NMeLeu-YPC IC50 to compound IC50 for soluble human FcRn.

T1 sequence (P55899 whole entry): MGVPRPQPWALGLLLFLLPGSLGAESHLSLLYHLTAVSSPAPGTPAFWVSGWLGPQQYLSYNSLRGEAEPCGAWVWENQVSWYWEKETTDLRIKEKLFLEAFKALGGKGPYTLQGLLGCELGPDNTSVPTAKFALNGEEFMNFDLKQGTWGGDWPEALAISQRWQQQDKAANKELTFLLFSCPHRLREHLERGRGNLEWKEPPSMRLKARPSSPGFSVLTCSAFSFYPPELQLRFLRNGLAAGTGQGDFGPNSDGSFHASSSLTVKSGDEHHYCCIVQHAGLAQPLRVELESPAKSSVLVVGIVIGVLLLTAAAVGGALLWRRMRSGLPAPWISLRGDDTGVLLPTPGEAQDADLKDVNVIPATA

With `CC(C)C[C@H]1C(=O)N[C@@H](Cc2ccc(O)cc2)C(=O)C(=O)N2CCC[C@H]2C(=O)N[C@H](C(N)=O)CSSC(C)(C)[C@H](NC(=O)[C@H](Cc2ccccc2)NC(=O)[C@H](CCCNC(=N)N)NC(=O)CCC(=O)N[C@@H](CCCNC(=N)N)C(=O)N[C@@H](Cc2ccccc2)C(=O)N[C@@H]2C(=O)N[C@@H]([C@@H](C)O)C(=O)NCC(=O)N[C@@H](Cc3c[nH]cn3)C(=O)N[C@@H](Cc3ccccc3)C(=O)NCC(=O)N(C)CC(=O)N(C)[C@@H](CC(C)C)C(=O)N[C@@H](Cc3ccc(O)cc3)C(=O)C(=O)N3CCC[C@H]3C(=O)N[C@H](C(N)=O)CSSC2(C)C)C(=O)N[C@@H]([C@@H](C)O)C(=O)NCC(=O)N[C@@H](Cc2c[nH]cn2)C(=O)N[C@@H](Cc2ccccc2)C(=O)NCC(=O)N(C)CC(=O)N1C`, the outcome in the assay on Mus musculus [1], in the assay with Mus musculus [3], with Mus musculus [4] and with Mus musculus [5] was Active. In addition, the Ratio IC50 in assay [2] was 220.
`CC(C)C[C@@H]1NC(=O)CNC(=O)CNC(=O)[C@H](Cc2ccccc2)NC(=O)[C@H](Cc2c[nH]cn2)NC(=O)CNC(=O)[C@H]([C@@H](C)O)NC(=O)[C@@H](NC(=O)[C@H](Cc2ccccc2)NC(=O)[C@H](CCCNC(=N)N)NC(=O)CCC(=O)NCCN(C)CC(=O)N[C@@H](CCCNC(=N)N)C(=O)N[C@@H](Cc2ccccc2)C(=O)N[C@H]2CSSC[C@@H](C(N)=O)NC(=O)[C@@H]3CCCN3C(=O)C(=O)[C@H](Cc3ccc(O)cc3)NC(=O)[C@H](CC(C)C)NC(=O)CNC(=O)CNC(=O)[C@H](Cc3ccccc3)NC(=O)[C@H](Cc3c[nH]cn3)NC(=O)CNC(=O)[C@H]([C@@H](C)O)NC2=O)CSSC[C@@H](C(N)=O)NC(=O)[C@@H]2CCCN2C(=O)C(=O)[C@H](Cc2ccc(O)cc2)NC1=O`: the Ratio IC50 in assay [6] amounted to 12.
In the case of `CC(C)C[C@H]1C(=O)N[C@@H](Cc2ccc(O)cc2)C(=O)C(=O)N2CCC[C@H]2C(=O)N[C@H](C(N)=O)CCCCNC(=O)C[C@H](NC(=O)[C@H](Cc2ccccc2)NC(=O)[C@H](CCCNC(=N)N)NC(=O)CCC(=O)NCCN(C)CC(=O)N[C@@H](CCCNC(=N)N)C(=O)N[C@@H](Cc2ccccc2)C(=O)N[C@H]2CC(=O)NCCCC[C@@H](C(N)=O)NC(=O)[C@@H]3CCCN3C(=O)C(=O)[C@H](Cc3ccc(O)cc3)NC(=O)[C@H](CC(C)C)N(C)C(=O)CN(C)C(=O)CNC(=O)[C@H](Cc3ccccc3)NC(=O)[C@H](Cc3c[nH]cn3)NC(=O)CNC(=O)[C@H]([C@@H](C)O)NC2=O)C(=O)N[C@@H]([C@@H](C)O)C(=O)NCC(=O)N[C@@H](Cc2c[nH]cn2)C(=O)N[C@@H](Cc2ccccc2)C(=O)NCC(=O)N(C)CC(=O)N1C` (I: [NHCH2CH2N(Me)CH2CO]RFDTGHFG[Sar][NMeL][X1]PK-NH2 / II: RFDTGHFG[Sar][NMeL][X1]PK-NH2; lactam I:4-I:14, II:3-II:13; linker I:N-II:N via Suc), the IC50 in [7] is 50 nM. Moreover, the result in the assay on Mus musculus [4] was Active.
In the case of `CC(C)C[C@H]1C(=O)N[C@@H](Cc2ccc(O)cc2)C(=O)C(=O)N2CCC[C@H]2C(=O)N[C@H](C(N)=O)CSSC(C)(C)[C@H](NC(=O)[C@H](Cc2ccccc2)NC(=O)[C@H](CCCNC(=N)N)NC(=O)CCC(=O)NCCN(C)CC(=O)N[C@@H](CCCNC(=N)N)C(=O)N[C@@H](Cc2ccccc2)C(=O)N[C@@H]2C(=O)N[C@@H]([C@@H](C)O)C(=O)NCC(=O)N[C@@H](Cc3c[nH]cn3)C(=O)N[C@@H](Cc3ccccc3)C(=O)N[C@H]3CCCN(CC(=O)N(C)[C@@H](CC(C)C)C(=O)N[C@@H](Cc4ccc(O)cc4)C(=O)C(=O)N4CCC[C@H]4C(=O)N[C@H](C(N)=O)CSSC2(C)C)C3=O)C(=O)N[C@@H]([C@@H](C)O)C(=O)NCC(=O)N[C@@H](Cc2c[nH]cn2)C(=O)N[C@@H](Cc2ccccc2)C(=O)N[C@H]2CCCN(CC(=O)N1C)C2=O`, the Ratio IC50 in assay [8] was 110. Moreover, the result in the assay on Mus musculus [5] was Active.
Turning to `CC(C)C[C@H]1C(=O)N[C@@H](Cc2ccc(O)cc2)C(=O)C(=O)N2CCC[C@H]2C(=O)N[C@H](C(N)=O)CSSC(C)(C)[C@H](NC(=O)[C@H](Cc2ccccc2)NC(=O)[C@H](CCCNC(=N)N)NC(=O)CCC(=O)NCCN(C)CC(=O)N[C@@H](CCCNC(=N)N)C(=O)N[C@@H](Cc2ccccc2)C(=O)N[C@@H]2C(=O)N(C)[C@@H](C)C(=O)NCC(=O)N[C@@H](Cc3c[nH]cn3)C(=O)N[C@@H](Cc3ccccc3)C(=O)N[C@H]3CCCN(CC(=O)N(C)[C@@H](CC(C)C)C(=O)N[C@@H](Cc4ccc(O)cc4)C(=O)C(=O)N4CCC[C@H]4C(=O)N[C@H](C(N)=O)CSSC2(C)C)C3=O)C(=O)N(C)[C@@H](C)C(=O)NCC(=O)N[C@@H](Cc2c[nH]cn2)C(=O)N[C@@H](Cc2ccccc2)C(=O)N[C@H]2CCCN(CC(=O)N1C)C2=O`, the IC50 in [7] is 18 nM. The result in the assay on Mus musculus [1] was Active. Besides, the Ratio IC50 in assay [9] is 61.
In the case of `CC(C)C[C@H]1C(=O)N[C@@H](Cc2ccc(O)cc2)C(=O)C(=O)N2CCC[C@H]2C(=O)N[C@H](C(N)=O)CSSC(C)(C)[C@H](NC(=O)[C@H](Cc2ccccc2)NC(=O)[C@H](CCCNC(=N)N)NC(=O)CCC(=O)N[C@@H](CCCNC(=N)N)C(=O)N[C@@H](Cc2ccccc2)C(=O)N[C@@H]2C(=O)N[C@@H]([C@@H](C)O)C(=O)NCC(=O)N[C@@H](Cc3ccc(NC(=N)N)cc3)C(=O)NCC(=O)N(C)CC(=O)N(C)[C@@H](CC(C)C)C(=O)N[C@@H](Cc3ccc(O)cc3)C(=O)C(=O)N3CCC[C@H]3C(=O)N[C@H](C(N)=O)CSSC2(C)C)C(=O)N[C@@H]([C@@H](C)O)C(=O)NCC(=O)N[C@@H](Cc2ccc(NC(=N)N)cc2)C(=O)NCC(=O)N(C)CC(=O)N1C` (I: RF[Pen]TG[Phe(4-guanidino)]G[Sar][NMeL][X1]PC-NH2 / II: RF[Pen]TG[Phe(4-guanidino)]G[Sar][NMeL][X1]PC-NH2; disulfide I:3-I:12, II:3-II:12; linker I:N-II:N via Suc), the outcome in the assay with Mus musculus [1] was Active. Besides, the Ratio IC50 in assay [10] was 50.
